ChEMBL document CHEMBL1125713, “Synthesis and antiarrhythmic activity of cis-2,6-dimethyl-alpha,alpha-diaryl-1-piperidinebutanols” (1991)

Tests used:
Canis familiaris [1] = test: Antiarrhythmic effect in coronary artery ligated dogs model at a dose of 5 mg/kg, value noted at end dose.; assay type: functional, Canis lupus familiaris, Heart
Procedure, shortened: (§1)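 Coronary-ligated dogs with ventricular arrhythmias. Dosing was 5 mg/kg in 10–20 mL isotonic saline, given as an iv infusion over 5 min. Limb lead II ECG was monitored continuously for up to 6 h. Percent normal sinus beats was scored at control, end of dose, 20 min and 1 h. Values are mean ± SEM for three or more animals, mean ± SD for two.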

Canis familiaris [2] = species on record: Canis familiaris; test: Compound was evaluated for the activity rating; assay type: functional, Canis lupus familiaris
Procedure, shortened: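 In ligated dogs given 5 mg/kg iv over 5 min, group % normal beats was plotted at end of dose, 20 min and 1 h. The area under this curve minus the control area was divided by the same area for an ideal response (100% normal beats for the whole hour), then multiplied by 100.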

Canis familiaris [3] = test: Antiarrhythmic effect in coronary artery ligated dogs model at a dose of 5 mg/kg, administered intravenously and value noted at 20 min; assay type: functional, Canis lupus familiaris, Heart; conditions: route intravenous; procedure, shortened: as §1
Canis familiaris [4] = test: Antiarrhythmic effect in coronary artery ligated dog model at a dose of 5 mg/kg, administered intravenously and value noted at 1 hr; assay type: functional, Canis lupus familiaris, Heart; conditions: route intravenous; procedure, shortened: as §1
Canis familiaris [5] = test: Compound was evaluated for the heart rate effect in normal dogs at a dose of 5 mg/kg, administered intravenously and value noted at 20 min.; assay type: functional, Canis lupus familiaris; conditions: route intravenous
Procedure, shortened: (§2)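 Conscious normal dogs, trained and sling-restrained, received the same iv dosing: 5 mg/kg infused over 5 min. Heart rate came from continuous limb lead II ECG at control, end of dose, 20 min and 1 h. Values are mean ± SD for two dogs.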

Canis familiaris [6] = species on record: Canis familiaris; test: Compound was evaluated for the degree of tachycardia 160-199; assay type: functional, Canis lupus familiaris
Procedure, shortened: (§3)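 Conscious normal dogs received 5 mg/kg iv over 5 min, with heart rate from limb lead II ECG. Tachycardia was graded as severe (≥200 beats/min), moderate (160–199), slight (<160 after a rise of ≥20) or none (change <20 beats/min).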

Canis familiaris [7] = test: Compound was evaluated for the heart rate effect in normal dogs at a dose of 5 mg/kg, administered intravenously and value noted at end dose.; assay type: functional, Canis lupus familiaris; conditions: route intravenous; procedure, shortened: as §2
Canis familiaris [8] = test: Compound was evaluated for the heart rate effect in normal dogs at a dose of 5 mg/kg, administered intravenously and value noted at 1h.; assay type: functional, Canis lupus familiaris; conditions: route intravenous; procedure, shortened: as §2
Canis familiaris [9] = species on record: Canis familiaris; test: Compound was evaluated for the duration of sustained effect; assay type: functional, Canis lupus familiaris
Procedure, shortened: (§4)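 Normal dogs received 5 mg/kg iv over 5 min, with heart rate tracked by continuous ECG. Dogs above 140 beats/min were followed until the rate fell to 140. The sustained effect was rated long (>2 h), moderate (0.5–2 h) or short (<0.5 h).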

Canis familiaris [10] = species on record: Canis familiaris; test: Compound was evaluated for the degree of tachycardia; 160-199; assay type: functional, Canis lupus familiaris; procedure, shortened: as §3
Canis familiaris [11] = species on record: Canis familiaris; test: Compound was evaluated for the degree of tachycardia; assay type: functional, Canis lupus familiaris; procedure, shortened: as §3
Canis familiaris [12] = species on record: Canis familiaris; test: Compound was evaluated for the duration of sustained effect; 0.5-2; assay type: functional, Canis lupus familiaris; procedure, shortened: as §4
Canis familiaris [13] = species on record: Canis familiaris; test: Compound was evaluated for the degree of tachycardia.; assay type: functional, Canis lupus familiaris; procedure, shortened: as §3

Row | Compound | Normal beats (Canis familiaris [1]) [%] | Activity rating (Canis familiaris [2]) | Normal beats (Canis familiaris [3]) [%] | Normal beats (Canis familiaris [4]) [%] | Heart rate (Canis familiaris [5]) [beats min-1] | Heart rate (Canis familiaris [6]) [beats min-1] | Heart rate (Canis familiaris [7]) [beats min-1] | Heart rate (Canis familiaris [8]) [beats min-1] | Duration (Canis familiaris [9]) [h] | Heart rate (Canis familiaris [10]) [beats min-1] | Beats/min (Canis familiaris [5]) | Beats/min (Canis familiaris [11]) | Beats/min (Canis familiaris [7]) | Beats/min (Canis familiaris [8]) | Duration (Canis familiaris [12]) [h] | Heart rate (Canis familiaris [13]) [beats min-1]
1 | CC(=O)NCC(CCCN1C(C)CCCC1C)(c1ccccc1)c1ccccc1.Cl (stereo unspecified) | 95 | 62 | 71 | 53 |  |  |  |  |  |  |  |  |  |  |  | 
2 | CC1CCCC(C)N1CCCC(C#N)(c1ccccc1)c1ccccc1.Cl (stereo unspecified) | 90 | 82 | 88 | 65 | 147 | 160 | 168 | 137 | >2 |  |  |  |  |  |  | 
3 | CC1CCCC(C)N1CCCC(O)c1ccccc1.Cl (stereo unspecified) | 99 | 35 | 45 | 10 |  |  |  |  |  |  |  |  |  |  |  | 
4 | CC1CCCC(C)N1CCCC(O)(c1ccccc1)c1cccnc1.Cl (stereo unspecified) | 43 | 13 | 16 | 6 |  |  |  |  |  |  |  |  |  |  |  | 
5 | Cl.OC(CCCN1CCCCC1)(c1ccccc1)c1ccccc1 [DIPHENIDOL HYDROCHLORIDE] | 90 | 39 | 54 | 34 | 155 |  | 200 | 142 | >2 | 160 |  |  |  |  |  | 
6 | CC1CCCC(C)N1CCCC(c1ccccc1)c1ccccc1.Cl (stereo unspecified) | 95 | 94 | 97 | 92 |  |  |  |  | >2 |  | 218 | >=200 | 255 | 179 |  | 
7 | CC1CCCC(C)N1CCCC(O)(c1ccccn1)c1ccccn1.Cl (stereo unspecified) | 90 | 53 | 68 | 32 |  |  |  |  |  |  |  |  |  |  |  | 
8 | CC1CCCC(C)N1CCCCC(O)(c1ccccc1)c1ccccc1 (stereo unspecified) | 99 | 72 | 84 | 51 | 139 |  | 137 | 140 |  |  |  |  |  |  | 0.5 | 
9 | CC1CCCC(C)N1CCCC(O)(c1ccccc1)C1CCCCC1.Cl (stereo unspecified) | 98 | 66 | 65 | 68 | 152 |  | 176 | 121 |  | 160 |  |  |  |  | 0.5 | 
10 | CC1CCCC(C)N1CCC(CN)(c1ccccc1)c1ccccc1 (stereo unspecified) | 100 | 50 | 61 | 39 |  |  |  |  |  |  |  |  |  |  |  | 
11 | CC1CCCC(C)N1CCC(C(N)=O)(c1ccccc1)c1ccccc1.Cl (stereo unspecified) | 64 | 39 | 51 | 83 |  |  |  |  |  |  |  |  |  |  |  | 
12 | CC1CCCC(C)N1CCCC(O)(c1ccccc1)c1ccccc1.Cl (stereo unspecified) | 96 | 81 | 86 | 76 | 155 |  | 187 | 165 |  | 160 |  |  |  |  |  | 
13 | CC1CCCC(C)N1CC(O)(c1ccccc1)c1ccccc1 (stereo unspecified) | 56 | 15 | 16 | 16 | 92 |  | 115 | 96 |  |  |  |  |  |  |  | 
14 | CC1CCCC(C)N1CCCC(C(N)=O)(c1ccccc1)c1ccccc1.Cl (stereo unspecified) | 98 | 91 | 90 | 94 | 223 |  | 235 | 215 | >2 |  |  |  |  |  |  | >200
15 | CC1CCCC(C)N1CCC(C#N)(c1ccccc1)c1ccccc1.Cl (stereo unspecified) | 91 | 70 | 72 | 65 |  |  |  |  |  |  |  |  |  |  |  | 
16 | CC(C)N(CCC(C(N)=O)(c1ccccc1)c1ccccn1)C(C)C (stereo unspecified) [DISOPYRAMIDE] | 89 | 49 | 60 | 16 |  |  |  |  |  |  |  |  |  |  |  | 
17 | CC1CCC(C)N1CCCCC(O)(c1ccccc1)c1ccccn1 (stereo unspecified) | 88 | 42 | 52 | 43 |  |  |  |  |  |  |  |  |  |  |  | 
18 | CC1CCCC(C)N1CCCC(O)(c1ccccc1)c1ccccn1.Cl (stereo unspecified) [PIRMENOL HYDROCHLORIDE] | 94 | 71 | 80 | 59 | 172 |  | 194 | 157 | >2 | 160 |  |  |  |  |  | 
19 | CC1CCCC(C)N1CCCC(C(N)=O)(c1ccccc1)c1ccccn1 (stereo unspecified) | 96 | 80 | 87 | 62 | 145 |  | 197 | 129 |  | 160 |  |  |  |  | 0.5 | 
20 | CCC1CCCCN1CCCC(O)(c1ccccc1)c1ccccc1.Cl (stereo unspecified) | 87 | 46 | 48 | 37 |  |  |  |  |  |  |  |  |  |  |  | 
21 | CC1CCC(C)N1CCCC(O)(c1ccccc1)c1ccccc1.Cl (stereo unspecified) | 69 | 29 | 39 | 35 | 218 |  | 243 | 193 | >2 |  |  |  |  |  |  | >200
22 | CC1CCCC(C)N1CCCC(c1ccccc1)c1ccccn1.Cl (stereo unspecified) | 62 | 47 | 37 | 67 |  |  |  |  |  |  |  |  |  |  |  | 
23 | CC(=O)NCC(CCN1C(C)CCCC1C)(c1ccccc1)c1ccccc1 (stereo unspecified) | 82 | 53 | 62 | 49 | 119 |  | 141 | 103 | <0.5 |  |  |  |  |  |  | <160
24 | CC1CCCC(C)N1CCCC(C#N)(c1ccccc1)c1ccccn1 (stereo unspecified) | 100 | 36 | 50 | 97 | 154 |  | 154 | 131 | <0.5 |  |  |  |  |  |  | <160
25 | CC1CCCC(C)N1CCC(O)(c1ccccc1)c1ccccc1.Cl (stereo unspecified) | 97 | 86 | 96 | 74 | 117 |  | 137 | 130 |  |  |  |  |  |  |  | 
26 | CC1CCCC(C)N1CCCC(O)(c1ccccc1)c1ccncc1 (stereo unspecified) | 51 | 13 | 11 | 7 |  |  |  |  |  |  |  |  |  |  |  | 
27 | Cl.OC(CCCN1CCCCC1)(c1ccccc1)c1ccccn1 (stereo unspecified) | 97 | 17 | 21 | 8 |  |  |  |  |  |  |  |  |  |  |  | 
28 | Cc1ccccc1C(O)(CCCN1C(C)CCCC1C)c1ccccc1.Cl (stereo unspecified) | 92 | 60 | 61 | 61 | 149 |  | 155 | 151 | >2 |  |  |  |  |  |  | <160
